How the values were obtained:
[1] = ROS scavenging in cell-free non-enzymatic O2·−-generating system; conditions: concentrations up to 20 μM; data not shown
Method in brief: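 Superoxide generated non-enzymatically from phenazine methosulfate plus NADH in 0.05 M phosphate buffer, pH 7.5, with or without test compound. Detection by NBT reduction to monoformazan, followed at 560 nm and 25 °C on a plate spectrophotometer. The rate of absorbance change was taken as the read-out.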

human FPR2 [2] = target: T1, human FPR2 (Homo sapiens, UniProt P25090); type: cell-based; conditions: for Ca+2 mobilization FPR2-HL60 max. inhibition: desensitization, pretreatment, then WKYMVM 5 nM
T1 sequence (P25090 1-351): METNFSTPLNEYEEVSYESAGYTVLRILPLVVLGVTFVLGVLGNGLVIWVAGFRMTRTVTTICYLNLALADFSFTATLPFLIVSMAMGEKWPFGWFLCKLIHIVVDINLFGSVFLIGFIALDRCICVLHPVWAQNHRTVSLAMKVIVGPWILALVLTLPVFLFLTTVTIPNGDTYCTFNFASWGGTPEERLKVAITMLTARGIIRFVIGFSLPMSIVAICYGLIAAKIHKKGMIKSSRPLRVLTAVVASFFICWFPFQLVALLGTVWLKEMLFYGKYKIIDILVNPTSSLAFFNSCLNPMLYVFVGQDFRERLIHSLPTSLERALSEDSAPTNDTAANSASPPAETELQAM
Method in brief: (§1)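 Fluo-4-loaded transfected HL-60 cells in HBSS⁺ were pretreated with DMSO vehicle or graded test compound concentrations while Ca²⁺ flux was monitored. The same wells were then challenged with 5 nM fMLF (FPR1 cells) or 5 nM WKYMVM (FPR2 cells). The second Ca²⁺ response (ex 485/em 538 nm, every 5 s for 240 s, room temperature) was taken as the measure of desensitization. Each compound was run in triplicate, with dose-response curves fitted by nonlinear regression.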

[3] = test system: mouse microglial N9 cells; assay: ROS production in LPS-stimulated N9 cells; type: cell-based; conditions: for reduction in cellular ROS level (dose dependence): N9 cells stimulated with LPS, 0.1 and 1 μM; for reduction in ROS production: N9 cells, 24 h co-incubation with LPS, compound 0.1 μM, p<0.05
Method in brief: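 N9 microglia seeded at 25,000 cells/well; after 3–4 h, LPS 300 ng/mL added alone or with test compound (0.1 or 1 μM), then 24 h at 37 °C. H2DCF-DA (10 μM final) added for 30 min, wells washed 3× in ice-cold PBS, read in saline at ex 480/em 520 nm. Increase over basal fluorescence; mean ± standard error, ≥3 biological replicates; one-way ANOVA with paired two-tailed t-tests, p<0.05.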

human FPR1 [4] = target: T2, human FPR1 (Homo sapiens, UniProt P21462); assay: Desensitization: inhibition of fMLF-induced Ca2+ mobilization in FPR1-HL60 cells; type: cell-based
T2 sequence (P21462 1-350): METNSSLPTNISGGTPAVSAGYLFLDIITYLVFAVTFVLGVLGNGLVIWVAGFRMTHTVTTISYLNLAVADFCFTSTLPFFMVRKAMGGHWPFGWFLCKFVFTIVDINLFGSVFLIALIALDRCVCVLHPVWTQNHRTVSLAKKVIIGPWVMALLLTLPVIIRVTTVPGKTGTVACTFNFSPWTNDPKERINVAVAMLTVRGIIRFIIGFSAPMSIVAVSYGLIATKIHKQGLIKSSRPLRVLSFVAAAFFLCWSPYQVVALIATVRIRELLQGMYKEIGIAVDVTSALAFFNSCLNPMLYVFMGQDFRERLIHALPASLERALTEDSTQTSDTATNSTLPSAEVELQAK
Method in brief: as §1

N9 cells = assay: MTT cytotoxicity assay in N9 cells; type: cell-based; conditions: Mus musculus, N9, 24 h, read-out: MTT EC50
Method in brief: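 Murine N9 microglia were grown in IMDM with 5% FBS and 2 mM glutamine at 37 °C in 5% CO₂, and seeded at 20,000 cells/well. Next day, test compound was added at 5–6 concentrations (10⁻⁸–10⁻⁴ M) in triplicate, with a DMSO vehicle control. After 24 h, MTT (0.5 mg/mL) was added for 3–4 h at 37 °C. Formazan was dissolved in DMSO/EtOH 1:1 and read at 570 and 630 nm. EC50 came from a nonlinear fit of percent absorbance change against log concentration.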

human FPR2 [5] = target: T1, human FPR2; assay: Ca2+ mobilization; type: cell-based; conditions: for Ca+2 mobilization FPR2-HL60 efficacy: normalized to 5 nM WKYMVM = 100%
Method in brief: (§2)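 FPR1- or FPR2-stably transfected HL-60 cells were kept in RPMI 1640 with 10% FCS and G418. Cells were loaded with Fluo-4 AM (1.25 µg/mL final) for 30 min at 37 °C in the dark, then put in HBSS with Ca²⁺/Mg²⁺ at 2×10⁵ cells/well. After test compound addition, fluorescence (ex 485/em 538 nm) was read every 5 s for 240 s at room temperature. Peak change over baseline was normalized to 5 nM fMLF (FPR1) or 5 nM WKYMVM (FPR2). Runs were in triplicate, with EC50 from nonlinear regression of 5–6 points.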

human FPR1 [6] = target: T2, human FPR1; assay: Ca2+ mobilization; type: cell-based; conditions: for Ca+2 mobilization FPR1-HL60 efficacy: normalized to 5 nM fMLF = 100%
Method in brief: as §2

FPR2 [7] = conditions: FPR2 agonist WKYMVm; cited from earlier work
FPR2 [8] = conditions: cited from earlier work
ear edema = conditions: cited from earlier work
FPR2 [9] = conditions: read-out: Ki value at FPR2; cited from earlier work
FPR2 [10] = conditions: read-out: FPR2 desensitization IC50; cited from earlier work

Ca+2 mobilization FPR2-HL60 efficacy (human FPR2 [5]) [%] | Ca+2 mobilization FPR1-HL60 efficacy (human FPR1 [6]) [%] | Structure (SMILES) | direct ROS scavenging activity [1] | Ca+2 mobilization FPR2-HL60 max. inhibition (human FPR2 [2]) [%] | reduction in cellular ROS level (dose dependence) [3] | reduction in ROS production [3] | EC50 (N9 cells) [nM] | other results
140 | 110 | O=C(Nc1ccc(Br)cc1)N[C@H](Cc1ccc(O)cc1)C(=O)NC1CCCCNC1=O (stereo partly drawn) [(2R)-46, (2R)-2-[3-(4-Bromophenyl)ureido]-3-(4-hydroxyphenyl)-N-(2-oxoazepan-3-yl)propanamide] | none of the tested compounds demonstrated ROS scavenging activity | 100 | dose-dependent reduction in cellular ROS level | statistically significant reduction in ROS production | > 100000 | FPR2 desensitization / block of agonist-induced Ca2+ mobilization, in words (human FPR2 [2]; FPR2-HL60 cells, WKYMVM): able to induce desensitization; FPR1 desensitization / inhibition of fMLF-induced Ca2+ mobilization, in words (human FPR1 [4]; FPR1-HL60 cells, fMLF): able to induce FPR1 desensitization; Ca+2 mobilization FPR1-HL60 max. inhibition (human FPR1 [4]; desensitization, pretreatment, then fMLF 5 nM): 85%; EC50 (human FPR2 [5]): 350 ± 120 nM; EC50 (human FPR1 [6]): 820 ± 370 nM
 |  | CCCCOc1ccc(C(=O)NN2C(=O)c3ccccc3NC2c2ccc(O)cc2)cc1 (stereo not drawn) [Compound 6, Quin C7] |  |  |  |  |  | inhibition of chemotaxis induced by WKYMVm (FPR2 [7]): inhibited; inhibition of Ca2+ flux induced by WKYMVm (FPR2 [8]; FPR2 agonist WKYMVm): inhibited; activation of Ca2+ flux (FPR2 [8]; FPR2 transfected cells): did not activate Ca^2+ flux; arachidonic acid-induced ear edema (ear edema): inhibited arachidonic acid-induced ear edema; Ki (FPR2 [9]): 6700 nM
 |  | CCCCOc1ccc(C(=O)NN2C(=O)c3ccccc3NC2c2ccc(OC)cc2)cc1 (stereo not drawn) [Quin C1, reference compound] |  |  |  | statistically significant reduction in ROS production |  | IC50 (FPR2 [10]): 40 nM
90 | 55 | COc1ccc(NC(=O)N[C@H](Cc2ccc(O)cc2)C(=O)NCC2(c3ccccc3)CC2)cc1 [(R)-25, (R)-3-(4-Hydroxyphenyl)-2-[3-(4-methoxyphenyl)ureido]-N-[(1-phenylcyclopropyl)methyl]propanamide] | none of the tested compounds demonstrated ROS scavenging activity | 75 | dose-dependent reduction in cellular ROS level | statistically significant reduction in ROS production | > 100000 | 
 |  | N#Cc1ccc(C[C@@H](NC(=O)Nc2ccc(O)cc2)C(=O)NCC2(c3ccccc3)CC2)cc1 [(R)-24, (R)-3-(4-Cyanophenyl)-2-[3-(4-hydroxyphenyl)ureido]-N-[(1-phenylcyclopropyl)methyl]propanamide] |  |  |  |  | > 100000 | 

Reference: article PMC5909973 (ChemMedChem, 2017)
